Assay results: ChEMBL document CHEMBL3763086, “Salicylanilide N-monosubstituted carbamates: Synthesis and in vitro antimicrobial activity” (2016)
≈ marks a conversion by molar mass, not a printed value.

How the values were obtained:
Format in all cases: functional
Staphylococcus aureus [1] = assay: Antibacterial activity against Staphylococcus aureus CCM 4516/08 after 24 hrs by microbroth dilution method; conditions: CCM 4516/08, 24 h
Summary of the method: (§1)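 Microbroth dilution modified per M07-A07 in Mueller-Hinton broth, pH 7.4 (±0.2). Inoculum in sterile water adjusted to 0.5 McFarland. MIC taken as growth reduction of at least 90% (IC90) versus control, read visually and at 540 nm after 24 and 48 h incubation in the dark.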

Staphylococcus aureus [2] = assay: Antibacterial activity against Staphylococcus aureus CCM 4516/08 after 48 hrs by microbroth dilution method; conditions: CCM 4516/08, 48 h
Summary of the method: (§2)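 Microdilution broth method modified after M07-A07 in Mueller-Hinton broth adjusted to pH 7.4 (±0.2). Inoculum prepared in sterile water to 0.5 McFarland (1.5 × 10^8 CFU/mL). MIC taken as growth reduction versus control (IC95 per table header), read visually and spectrophotometrically at 540 nm after 24 and 48 h incubation in the dark.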

Staphylococcus aureus [3] = assay: Antibacterial activity against methicillin-resistant Staphylococcus aureus H 5996/08 after 24 hrs by microbroth dilution method; conditions: H 5996/08, 24 h; summary of the method: as §2
Staphylococcus aureus [4] = assay: Antibacterial activity against methicillin-resistant Staphylococcus aureus H 5996/08 after 48 hrs by microbroth dilution method; conditions: H 5996/08, 48 h; summary of the method: as §2
[5] = system: Staphylococcus epidermidis; assay: Antibacterial activity against Staphylococcus epidermidis H 6966/08 after 24 hrs by microbroth dilution method; conditions: H 6966/08, 24 h; summary of the method: as §1
[6] = system: Staphylococcus epidermidis; assay: Antibacterial activity against Staphylococcus epidermidis H 6966/08 after 48 hrs by microbroth dilution method; conditions: H 6966/08, 48 h; summary of the method: as §1
Enterococcus sp. [7] = assay: Antibacterial activity against Enterococcus sp. J 14365/08 after 24 hrs by microbroth dilution method; conditions: J 14365/08, 24 h; summary of the method: as §1
Enterococcus sp. [8] = assay: Antibacterial activity against Enterococcus sp. J 14365/08 after 48 hrs by microbroth dilution method; conditions: J 14365/08, 48 h; summary of the method: as §1
Escherichia coli [9] = assay: Antibacterial activity against Escherichia coli CCM 4517 after 24 hrs by microbroth dilution method; conditions: CCM 4517, 24 h; summary of the method: as §1
Escherichia coli [10] = assay: Antibacterial activity against Escherichia coli CCM 4517 after 48 hrs by microbroth dilution method; conditions: CCM 4517, 48 h; summary of the method: as §1
Klebsiella pneumoniae [11] = assay: Antibacterial activity against Klebsiella pneumoniae D 11750/08 after 24 hrs by microbroth dilution method; conditions: D 11750/08, 24 h; summary of the method: as §1
Klebsiella pneumoniae [12] = assay: Antibacterial activity against Klebsiella pneumoniae D 11750/08 after 48 hrs by microbroth dilution method; conditions: D 11750/08, 48 h; summary of the method: as §1
Klebsiella pneumoniae [13] = assay: Antibacterial activity against ESBL-positive Klebsiella pneumoniae J 14368/08 after 24 hrs by microbroth dilution method; conditions: J 14368/08, 24 h; summary of the method: as §1
Klebsiella pneumoniae [14] = assay: Antibacterial activity against ESBL-positive Klebsiella pneumoniae J 14368/08 after 48 hrs by microbroth dilution method; conditions: J 14368/08, 48 h; summary of the method: as §1
Candida albicans [15] = assay: Antifungal activity against Candida albicans ATCC 44859 after 24 hrs by microbroth dilution method; conditions: ATCC 44859, 24 h
Candida albicans [16] = assay: Antifungal activity against Candida albicans ATCC 44859 after 48 hrs by microbroth dilution method; conditions: ATCC 44859, 48 h
Candida tropicalis [17] = assay: Antifungal activity against Candida tropicalis 156 after 24 hrs by microbroth dilution method; conditions: Candida tropicalis, 156, 24 h
Candida tropicalis [18] = assay: Antifungal activity against Candida tropicalis 156 after 48 hrs by microbroth dilution method; conditions: Candida tropicalis, 156, 48 h
Pichia kudriavzevii [19] = assay: Antifungal activity against Candida krusei E28 after 24 hrs by microbroth dilution method; conditions: E28, 24 h
Pichia kudriavzevii [20] = assay: Antifungal activity against Candida krusei E28 after 48 hrs by microbroth dilution method; conditions: E28, 48 h
Nakaseomyces glabratus [21] = assay: Antifungal activity against Candida glabrata 20/I after 24 hrs by microbroth dilution method
Nakaseomyces glabratus [22] = assay: Antifungal activity against Candida glabrata 20/I after 48 hrs by microbroth dilution method
Trichosporon asahii [23] = assay: Antifungal activity against Trichosporon asahii 1188 after 24 hrs by microbroth dilution method; conditions: Trichosporon asahii, 1188, 24 h
Trichosporon asahii [24] = assay: Antifungal activity against Trichosporon asahii 1188 after 48 hrs by microbroth dilution method; conditions: Trichosporon asahii, 1188, 48 h
Lichtheimia corymbifera [25] = assay: Antifungal activity against Absidia corymbifera 272 after 24 hrs by microbroth dilution method; conditions: Lichtheimia corymbifera, 272, 24 h
Lichtheimia corymbifera [26] = assay: Antifungal activity against Absidia corymbifera 272 after 48 hrs by microbroth dilution method; conditions: Lichtheimia corymbifera, 272, 48 h
[27] = system: Trichophyton mentagrophytes; assay: Antifungal activity against Trichophyton mentagrophytes 445 after 72 hrs by microbroth dilution method; conditions: Trichophyton mentagrophytes, 445, 72 h
[28] = system: Trichophyton mentagrophytes; assay: Antifungal activity against Trichophyton mentagrophytes 445 after 120 hrs by microbroth dilution method; conditions: Trichophyton mentagrophytes, 445, 120 h

Compound | MIC (Staphylococcus aureus [1]) | MIC (Staphylococcus aureus [2]) | MIC (Staphylococcus aureus [3]) | MIC (Staphylococcus aureus [4]) | MIC [5] | MIC [6] | MIC (Enterococcus sp. [7]) | MIC (Enterococcus sp. [8]) | MIC (Escherichia coli [9]) | MIC (Escherichia coli [10]) | MIC (Klebsiella pneumoniae [11]) | MIC (Klebsiella pneumoniae [12]) | MIC (Klebsiella pneumoniae [13]) | MIC (Klebsiella pneumoniae [14]) | MIC (Candida albicans [15]) | MIC (Candida albicans [16]) | MIC (Candida tropicalis [17]) | MIC (Candida tropicalis [18]) | MIC (Pichia kudriavzevii [19]) | MIC (Pichia kudriavzevii [20]) | further results
O=C(Nc1ccccc1)Oc1ccc(Cl)cc1C(=O)Nc1ccc(Br)cc1 | ≤ 0.49 µM | 0.98 µM (≈ 0.437 µg/mL) | ≤ 0.49 µM | 0.98 µM (≈ 0.437 µg/mL) | ≤ 0.49 µM | 0.98 µM (≈ 0.437 µg/mL) | 500 µM (≈ 223 µg/mL) | 500 µM (≈ 223 µg/mL) | > 500 µM | > 500 µM | > 500 µM | > 500 µM | > 500 µM | > 500 µM | > 500 µM | > 500 µM | > 500 µM | > 500 µM | 250 µM (≈ 111 µg/mL) | 250 µM (≈ 111 µg/mL) | MIC (Nakaseomyces glabratus [21]): 125 µM (≈ 55.7 µg/mL); MIC (Nakaseomyces glabratus [22]): 125 µM (≈ 55.7 µg/mL); MIC (Trichosporon asahii [23]): 125 µM (≈ 55.7 µg/mL); MIC (Trichosporon asahii [24]): 125 µM (≈ 55.7 µg/mL); MIC (Lichtheimia corymbifera [25]): > 500 µM; MIC (Lichtheimia corymbifera [26]): > 500 µM; MIC [27]: 3.9 µM (≈ 1.74 µg/mL); MIC [28]: 3.9 µM (≈ 1.74 µg/mL)
O=C(NCc1ccccc1)Oc1ccc(Cl)cc1C(=O)Nc1ccc(Cl)cc1 | 3.9 µM (≈ 1.62 µg/mL) | 15.6 µM (≈ 6.49 µg/mL) | 7.81 µM (≈ 3.24 µg/mL) | 15.6 µM (≈ 6.49 µg/mL) | 3.9 µM (≈ 1.62 µg/mL) | 3.9 µM (≈ 1.62 µg/mL) | > 125 µM | > 125 µM | > 125 µM | > 125 µM | 125 µM (≈ 51.9 µg/mL) | 125 µM (≈ 51.9 µg/mL) | 62.5 µM (≈ 26 µg/mL) | 125 µM (≈ 51.9 µg/mL) | > 125 µM | > 125 µM | > 125 µM | > 125 µM | 62.5 µM (≈ 26 µg/mL) | 62.5 µM (≈ 26 µg/mL) | MIC (Nakaseomyces glabratus [21]): > 125 µM; MIC (Nakaseomyces glabratus [22]): > 125 µM; MIC (Trichosporon asahii [23]): 15.6 µM (≈ 6.49 µg/mL); MIC (Trichosporon asahii [24]): 15.6 µM (≈ 6.49 µg/mL); MIC (Lichtheimia corymbifera [25]): > 125 µM; MIC (Lichtheimia corymbifera [26]): > 125 µM; MIC [27]: 1.95 µM (≈ 0.81 µg/mL); MIC [28]: 1.95 µM (≈ 0.81 µg/mL)
O=C(NC1CCCCC1)Oc1ccc(Cl)cc1C(=O)Nc1ccc(Br)cc1 | ≤ 0.49 µM | 0.98 µM (≈ 0.443 µg/mL) | ≤ 0.49 µM | 1.95 µM (≈ 0.881 µg/mL) | ≤ 0.49 µM | 0.98 µM (≈ 0.443 µg/mL) | 500 µM (≈ 226 µg/mL) | 500 µM (≈ 226 µg/mL) | > 500 µM | > 500 µM | > 500 µM | > 500 µM | > 500 µM | > 500 µM | > 125 µM | > 125 µM | > 125 µM | > 125 µM | > 125 µM | > 125 µM | MIC (Nakaseomyces glabratus [21]): > 125 µM; MIC (Nakaseomyces glabratus [22]): > 125 µM; MIC (Trichosporon asahii [23]): 62.5 µM (≈ 28.2 µg/mL); MIC (Trichosporon asahii [24]): 62.5 µM (≈ 28.2 µg/mL); MIC (Lichtheimia corymbifera [25]): > 125 µM; MIC (Lichtheimia corymbifera [26]): > 125 µM; MIC [27]: 1.95 µM (≈ 0.881 µg/mL); MIC [28]: 1.95 µM (≈ 0.881 µg/mL)
